Assay results published in ChEMBL document CHEMBL5058577, “EUbOPEN Chemogenomics Library 2 (Multiplex)” (2022).

Test system: Fibroblast
Experiment: Multiplex assay against human fibroblast
Format: toxicity, cell-based
Summary of the method: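 Cells stained live at seeding with Hoechst33342, BioTracker Green Microtubule Cytoskeleton Dye, MitoTracker Red and Annexin V Alexa Fluor 680 were imaged on a CQ1 microscope at 37°C and 5% CO2 after compound addition. Their classification by CellPathfinder machine-learning gating ran from Hoechst high-intensity objects versus normal cells, to healthy, pyknosed or fragmented nuclei among normal cells, to mitotic or apoptotic among pyknosed cells. Tubulin, mitochondrial-mass and membrane-permeability phenotypes are per cents of healthy-nucleus cells.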

[1] = 12 h, 1 µM, compound concentration 1 uM, replicate 1
[2] = 12 h, 1 µM, compound concentration 1 uM, replicate 2
[3] = 12 h, 10 µM, compound concentration 10 uM, replicate 1
[4] = 12 h, 10 µM, compound concentration 10 uM, replicate 2
[5] = 24 h, 1 µM, compound concentration 1 uM, replicate 1
[6] = 24 h, 1 µM, compound concentration 1 uM, replicate 2
[7] = 24 h, 10 µM, compound concentration 10 uM, replicate 1
[8] = 24 h, 10 µM, compound concentration 10 uM, replicate 2
[9] = 48 h, 1 µM, compound concentration 1 uM, replicate 1
[10] = 48 h, 1 µM, compound concentration 1 uM, replicate 2
[11] = 48 h, 10 µM, compound concentration 10 uM, replicate 1
[12] = 48 h, 10 µM, compound concentration 10 uM, replicate 2

C[C@H](NC(=O)CNC(=O)c1cccc(Cl)c1)c1ccccc1
Population Apoptotic (%) [1]: 50% | Population Fragmented Nuclei (%) [1]: 18% | Population Healthy Nuclei (%) [1]: 71% | Population Hoechst High Intensity Objects (%) [1]: 0% | Population Membrane Permeable-Phenotype (%) [1]: 0% | Population Mitochondria Different-Phenotype (%) [1]: 4% | Population Mitotic Cells (%) [1]: 50% | Population Normal (%) [1]: 100% | Population Pyknosed Nuclei (%) [1]: 10% | Population Tubulin-Different-Phenotype (%) [1]: 17% | Total Cell Count [1]: 94 | Population Apoptotic (%) [2]: 44% | Population Fragmented Nuclei (%) [2]: 28% | Population Healthy Nuclei (%) [2]: 53% | Population Hoechst High Intensity Objects (%) [2]: 3% | Population Membrane Permeable-Phenotype (%) [2]: 6% | Population Mitochondria Different-Phenotype (%) [2]: 2% | Population Mitotic Cells (%) [2]: 56% | Population Normal (%) [2]: 96% | Population Pyknosed Nuclei (%) [2]: 18% | Population Tubulin-Different-Phenotype (%) [2]: 41% | Total Cell Count [2]: 140 | Population Apoptotic (%) [3]: 48% | Population Fragmented Nuclei (%) [3]: 15% | Population Healthy Nuclei (%) [3]: 58% | Population Hoechst High Intensity Objects (%) [3]: 2% | Population Membrane Permeable-Phenotype (%) [3]: 0% | Population Mitochondria Different-Phenotype (%) [3]: 8% | Population Mitotic Cells (%) [3]: 51% | Population Normal (%) [3]: 97% | Population Pyknosed Nuclei (%) [3]: 26% | Population Tubulin-Different-Phenotype (%) [3]: 35% | Total Cell Count [3]: 106 | Population Apoptotic (%) [4]: 43% | Population Fragmented Nuclei (%) [4]: 31% | Population Healthy Nuclei (%) [4]: 43% | Population Hoechst High Intensity Objects (%) [4]: 1% | Population Membrane Permeable-Phenotype (%) [4]: 13% | Population Mitochondria Different-Phenotype (%) [4]: 3% | Population Mitotic Cells (%) [4]: 56% | Population Normal (%) [4]: 98% | Population Pyknosed Nuclei (%) [4]: 24% | Population Tubulin-Different-Phenotype (%) [4]: 54% | Total Cell Count [4]: 124 | Population Apoptotic (%) [5]: 43% | Population Fragmented Nuclei (%) [5]: 17% | Population Healthy Nuclei (%) [5]: 65% | Population Hoechst High Intensity Objects (%) [5]: 1% | Population Membrane Permeable-Phenotype (%) [5]: 1% | Population Mitochondria Different-Phenotype (%) [5]: 3% | Population Mitotic Cells (%) [5]: 56% | Population Normal (%) [5]: 98% | Population Pyknosed Nuclei (%) [5]: 17% | Population Tubulin-Different-Phenotype (%) [5]: 25% | Total Cell Count [5]: 93 | Population Apoptotic (%) [6]: 33% | Population Fragmented Nuclei (%) [6]: 30% | Population Healthy Nuclei (%) [6]: 50% | Population Hoechst High Intensity Objects (%) [6]: 3% | Population Membrane Permeable-Phenotype (%) [6]: 8% | Population Mitochondria Different-Phenotype (%) [6]: 4% | Population Mitotic Cells (%) [6]: 66% | Population Normal (%) [6]: 96% | Population Pyknosed Nuclei (%) [6]: 19% | Population Tubulin-Different-Phenotype (%) [6]: 42% | Total Cell Count [6]: 145 | Population Apoptotic (%) [7]: 52% | Population Fragmented Nuclei (%) [7]: 14% | Population Healthy Nuclei (%) [7]: 61% | Population Hoechst High Intensity Objects (%) [7]: 2% | Population Membrane Permeable-Phenotype (%) [7]: 1% | Population Mitochondria Different-Phenotype (%) [7]: 3% | Population Mitotic Cells (%) [7]: 48% | Population Normal (%) [7]: 97% | Population Pyknosed Nuclei (%) [7]: 24% | Population Tubulin-Different-Phenotype (%) [7]: 45% | Total Cell Count [7]: 107 | Population Apoptotic (%) [8]: 56% | Population Fragmented Nuclei (%) [8]: 33% | Population Healthy Nuclei (%) [8]: 45% | Population Hoechst High Intensity Objects (%) [8]: 5% | Population Membrane Permeable-Phenotype (%) [8]: 5% | Population Mitochondria Different-Phenotype (%) [8]: 7% | Population Mitotic Cells (%) [8]: 43% | Population Normal (%) [8]: 94% | Population Pyknosed Nuclei (%) [8]: 20% | Population Tubulin-Different-Phenotype (%) [8]: 64% | Total Cell Count [8]: 118 | Population Apoptotic (%) [9]: 33% | Population Fragmented Nuclei (%) [9]: 20% | Population Healthy Nuclei (%) [9]: 67% | Population Hoechst High Intensity Objects (%) [9]: 1% | Population Membrane Permeable-Phenotype (%) [9]: 0% | Population Mitochondria Different-Phenotype (%) [9]: 0% | Population Mitotic Cells (%) [9]: 66% | Population Normal (%) [9]: 98% | Population Pyknosed Nuclei (%) [9]: 12% | Population Tubulin-Different-Phenotype (%) [9]: 26% | Total Cell Count [9]: 95 | Population Apoptotic (%) [10]: 40% | Population Fragmented Nuclei (%) [10]: 29% | Population Healthy Nuclei (%) [10]: 52% | Population Hoechst High Intensity Objects (%) [10]: 3% | Population Membrane Permeable-Phenotype (%) [10]: 4% | Population Mitochondria Different-Phenotype (%) [10]: 2% | Population Mitotic Cells (%) [10]: 60% | Population Normal (%) [10]: 96% | Population Pyknosed Nuclei (%) [10]: 17% | Population Tubulin-Different-Phenotype (%) [10]: 44% | Total Cell Count [10]: 147 | Population Apoptotic (%) [11]: 68% | Population Fragmented Nuclei (%) [11]: 15% | Population Healthy Nuclei (%) [11]: 56% | Population Hoechst High Intensity Objects (%) [11]: 7% | Population Membrane Permeable-Phenotype (%) [11]: 1% | Population Mitochondria Different-Phenotype (%) [11]: 15% | Population Mitotic Cells (%) [11]: 31% | Population Normal (%) [11]: 92% | Population Pyknosed Nuclei (%) [11]: 27% | Population Tubulin-Different-Phenotype (%) [11]: 50% | Total Cell Count [11]: 112 | Population Apoptotic (%) [12]: 69% | Population Fragmented Nuclei (%) [12]: 38% | Population Healthy Nuclei (%) [12]: 50% | Population Hoechst High Intensity Objects (%) [12]: 4% | Population Membrane Permeable-Phenotype (%) [12]: 6% | Population Mitochondria Different-Phenotype (%) [12]: 5% | Population Mitotic Cells (%) [12]: 30% | Population Normal (%) [12]: 95% | Population Pyknosed Nuclei (%) [12]: 11% | Population Tubulin-Different-Phenotype (%) [12]: 67% | Total Cell Count [12]: 121

CN1CCN(c2ccc(Nc3c4ccccc4nc4ccccc34)cc2)CC1.Cl.Cl.O
Population Apoptotic (%) [1]: 47% | Population Fragmented Nuclei (%) [1]: 15% | Population Healthy Nuclei (%) [1]: 69% | Population Hoechst High Intensity Objects (%) [1]: 1% | Population Membrane Permeable-Phenotype (%) [1]: 0% | Population Mitochondria Different-Phenotype (%) [1]: 3% | Population Mitotic Cells (%) [1]: 52% | Population Normal (%) [1]: 98% | Population Pyknosed Nuclei (%) [1]: 14% | Population Tubulin-Different-Phenotype (%) [1]: 23% | Total Cell Count [1]: 135 | Population Apoptotic (%) [2]: 44% | Population Fragmented Nuclei (%) [2]: 28% | Population Healthy Nuclei (%) [2]: 56% | Population Membrane Permeable-Phenotype (%) [2]: 5% | Population Mitochondria Different-Phenotype (%) [2]: 5% | Population Mitotic Cells (%) [2]: 56% | Population Pyknosed Nuclei (%) [2]: 15% | Population Tubulin-Different-Phenotype (%) [2]: 34% | Total Cell Count [2]: 160 | Population Apoptotic (%) [3]: 91% | Population Fragmented Nuclei (%) [3]: 42% | Population Healthy Nuclei (%) [3]: 49% | Population Hoechst High Intensity Objects (%) [3]: 8% | Population Membrane Permeable-Phenotype (%) [3]: 0% | Population Mitochondria Different-Phenotype (%) [3]: 47% | Population Mitotic Cells (%) [3]: 8% | Population Normal (%) [3]: 91% | Population Pyknosed Nuclei (%) [3]: 8% | Population Tubulin-Different-Phenotype (%) [3]: 90% | Total Cell Count [3]: 158 | Population Apoptotic (%) [4]: 66% | Population Fragmented Nuclei (%) [4]: 65% | Population Healthy Nuclei (%) [4]: 29% | Population Hoechst High Intensity Objects (%) [4]: 16% | Population Membrane Permeable-Phenotype (%) [4]: 4% | Population Mitochondria Different-Phenotype (%) [4]: 13% | Population Mitotic Cells (%) [4]: 33% | Population Normal (%) [4]: 83% | Population Pyknosed Nuclei (%) [4]: 4% | Population Tubulin-Different-Phenotype (%) [4]: 79% | Total Cell Count [4]: 177 | Population Apoptotic (%) [5]: 70% | Population Fragmented Nuclei (%) [5]: 21% | Population Healthy Nuclei (%) [5]: 65% | Population Hoechst High Intensity Objects (%) [5]: 0% | Population Membrane Permeable-Phenotype (%) [5]: 0% | Population Mitochondria Different-Phenotype (%) [5]: 2% | Population Mitotic Cells (%) [5]: 29% | Population Normal (%) [5]: 99% | Population Pyknosed Nuclei (%) [5]: 12% | Population Tubulin-Different-Phenotype (%) [5]: 12% | Total Cell Count [5]: 139 | Population Apoptotic (%) [6]: 60% | Population Fragmented Nuclei (%) [6]: 29% | Population Healthy Nuclei (%) [6]: 57% | Population Membrane Permeable-Phenotype (%) [6]: 3% | Population Mitochondria Different-Phenotype (%) [6]: 7% | Population Mitotic Cells (%) [6]: 40% | Population Normal (%) [6]: 100% | Population Tubulin-Different-Phenotype (%) [6]: 39% | Total Cell Count [6]: 155 | Population Apoptotic (%) [7]: 77% | Population Fragmented Nuclei (%) [7]: 47% | Population Healthy Nuclei (%) [7]: 39% | Population Hoechst High Intensity Objects (%) [7]: 16% | Population Membrane Permeable-Phenotype (%) [7]: 1% | Population Mitochondria Different-Phenotype (%) [7]: 66% | Population Mitotic Cells (%) [7]: 22% | Population Normal (%) [7]: 83% | Population Pyknosed Nuclei (%) [7]: 12% | Population Tubulin-Different-Phenotype (%) [7]: 94% | Total Cell Count [7]: 206 | Population Apoptotic (%) [8]: 60% | Population Fragmented Nuclei (%) [8]: 69% | Population Healthy Nuclei (%) [8]: 27% | Population Hoechst High Intensity Objects (%) [8]: 21% | Population Membrane Permeable-Phenotype (%) [8]: 6% | Population Mitochondria Different-Phenotype (%) [8]: 34% | Population Mitotic Cells (%) [8]: 40% | Population Normal (%) [8]: 78% | Population Pyknosed Nuclei (%) [8]: 3% | Population Tubulin-Different-Phenotype (%) [8]: 84% | Total Cell Count [8]: 205 | Population Apoptotic (%) [9]: 66% | Population Fragmented Nuclei (%) [9]: 23% | Population Healthy Nuclei (%) [9]: 70% | Population Hoechst High Intensity Objects (%) [9]: 1% | Population Membrane Permeable-Phenotype (%) [9]: 0% | Population Mitochondria Different-Phenotype (%) [9]: 4% | Population Mitotic Cells (%) [9]: 33% | Population Normal (%) [9]: 98% | Population Pyknosed Nuclei (%) [9]: 6% | Population Tubulin-Different-Phenotype (%) [9]: 26% | Total Cell Count [9]: 144 | Population Apoptotic (%) [10]: 55% | Population Fragmented Nuclei (%) [10]: 25% | Population Healthy Nuclei (%) [10]: 68% | Population Membrane Permeable-Phenotype (%) [10]: 1% | Population Mitotic Cells (%) [10]: 44% | Population Pyknosed Nuclei (%) [10]: 5% | Total Cell Count [10]: 157 | Population Apoptotic (%) [11]: 68% | Population Fragmented Nuclei (%) [11]: 71% | Population Healthy Nuclei (%) [11]: 15% | Population Hoechst High Intensity Objects (%) [11]: 45% | Population Membrane Permeable-Phenotype (%) [11]: 15% | Population Mitochondria Different-Phenotype (%) [11]: 30% | Population Mitotic Cells (%) [11]: 31% | Population Normal (%) [11]: 54% | Population Pyknosed Nuclei (%) [11]: 12% | Population Tubulin-Different-Phenotype (%) [11]: 25% | Total Cell Count [11]: 235 | Population Apoptotic (%) [12]: 0% | Population Fragmented Nuclei (%) [12]: 88% | Population Healthy Nuclei (%) [12]: 11% | Population Hoechst High Intensity Objects (%) [12]: 38% | Population Membrane Permeable-Phenotype (%) [12]: 25% | Population Mitochondria Different-Phenotype (%) [12]: 12% | Population Mitotic Cells (%) [12]: 0% | Population Normal (%) [12]: 61% | Population Pyknosed Nuclei (%) [12]: 0% | Population Tubulin-Different-Phenotype (%) [12]: 56% | Total Cell Count [12]: 236
